Laboratory results from ChEMBL document CHEMBL1125042, “Hypolipidemic activity of rifamycin derivatives” (J Med Chem, 1990).
≈ marks a conversion by molar mass, not a printed value.

What was measured:
Assay type in all cases: functional
Rattus norvegicus [1] = assay: Tested for hypolipidemic activity in male rats, cholesterol was determined in serum at 20 mg/kg
How it was run: (§1)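 Groups of eight male Wistar rats (200–230 g) dosed orally in PEG 400, either daily for 7 days (killed 24 h after the last dose) or for 4 days with a second dose on day 4 (killed 16 h later). Fasted 16 h. Paired sera pooled, lipoproteins separated by ultracentrifugation (1.006 and 1.040 g/cm³), HDL taken as the infranatant. Cholesterol measured enzymatically; % vs vehicle, mean ± SEM of four pools.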

Rattus norvegicus [2] = assay: Hypolipidemic activity was determined in male rats, and high-density lipoprotein level was determined at 20 mg/kg
How it was run: (§2)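 Male Wistar rats (200–230 g), eight per group, were dosed orally in PEG 400 at 8 a.m. for 4 days, plus a second dose at 4 p.m. on day 4. Rats were fasted 16 h and killed 16 h after the last dose. Sera from pairs of rats were pooled. LDL (up to 1.040 g/cm³) was separated by ultracentrifugation and the HDL infranatant taken. Cholesterol was measured enzymatically. Results are % versus vehicle control, mean ± SEM of four pools, Student's t test.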

Rattus norvegicus [3] = assay: Hypolipidemic activity was determined in male rats, and low-density lipoprotein level was determined at 20 mg/kg; how it was run: as §2
Staphylococcus aureus = assay: Antibacterial activity against Staphylococcus aureus 10B
How it was run: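 Agar dilution on DST agar with 2-fold drug dilutions. Inoculum of 10⁴ viable S. aureus 10B was taken from liquid-nitrogen stock, thawed 30 min and not subcultured. It was applied by multipoint replicator and incubated overnight at 37 °C. MIC is the lowest concentration inhibiting growth relative to control cultures.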

Rattus norvegicus [4] = assay: Tested for hypolipidemic activity in male rats, cholesterol was determined in serum at 10 mg/kg; how it was run: as §1
Rattus norvegicus [5] = assay: Hypolipidemic activity was determined in male rats, and high-density lipoprotein level was determined at 10 mg/kg; how it was run: as §2
Rattus norvegicus [6] = assay: Hypolipidemic activity was determined in male rats, and low-density lipoprotein level was determined at 10 mg/kg; how it was run: as §2

| MIC (Staphylococcus aureus) [mg/L] | Compound | Activity (Rattus norvegicus [1]) [%] | Activity (Rattus norvegicus [2]) [%] | Activity (Rattus norvegicus [3]) [%] | Activity (Rattus norvegicus [4]) [%] | Activity (Rattus norvegicus [5]) [%] | Activity (Rattus norvegicus [6]) [%] |
| --- | --- | --- | --- | --- | --- | --- | --- |
| < 0.1 | COC1/C=C/OC2(C)Oc3c(C)c(O)c4c(O)c(c(N5CCCCC5)c(O)c4c3C2=O)NC(=O)/C(C)=C\C=C\C(C)C(O)C(C)C(O)C(C)C(OC(C)=O)C1C (centres undefined) | -32 | -36 | -19 |  |  |  |
| < 0.1 | COC1/C=C/OC2(C)Oc3c(C)c(O)c4c(O)c(c(N5CCC(C(C)(C)C)CC5)c(O)c4c3C2=O)NC(=O)/C(C)=C\C=C\C(C)C(O)C(C)C(O)C(C)C(OC(C)=O)C1C (centres undefined) | -51 | -48 | -52 |  |  |  |
| < 0.1 | COC1/C=C/OC2(C)Oc3c(C)c(O)c4c(O)c(c(N5CCC(CO)CC5)c(O)c4c3C2=O)NC(=O)/C(C)=C\C=C\C(C)C(O)C(C)C(O)C(C)C(OC(C)=O)C1C (centres undefined) | -14 | -10 | -7 |  |  |  |

Second part, the molecule before the results:

| Compound | MIC (Staphylococcus aureus) [mg/L] | Activity (Rattus norvegicus [1]) [%] | Activity (Rattus norvegicus [2]) [%] | Activity (Rattus norvegicus [3]) [%] | Activity (Rattus norvegicus [4]) [%] | Activity (Rattus norvegicus [5]) [%] | Activity (Rattus norvegicus [6]) [%] |
| --- | --- | --- | --- | --- | --- | --- | --- |
| COC1/C=C/OC2(C)Oc3c(C)c(O)c4c(O)c(c(N5CCN(Cc6c(C)cc(C)cc6C)CC5)c(O)c4c3C2=O)NC(=O)/C(C)=C\C=C\C(C)C(=O)C(C)C(O)C(C)C(OC(C)=O)C1C (centres undefined) | 64 (≈ 70.2 µM) |  |  |  | -11 | -15 | 1 |
| COC1/C=C/OC2(C)Oc3c(C)c(O)c4c(O)c(c(N5CCN(Cc6c(C)cc(C)cc6C)CC5)c(O)c4c3C2=O)NC(=O)/C(C)=C\C=C\C(C)C2OC(C)(C)OC(C2C)C(C)C(OC(C)=O)C1C (centres undefined) | 8 (≈ 8.38 µM) |  |  |  | -14 | -27 | -6 |
| COC1/C=C/OC2(C)Oc3c(C)c(O)c4c(O)c(c(N5CCN(Cc6c(C)cc(C)cc6C)CC5)c(O)c4c3C2=O)NC(=O)/C(C)=C\C=C\C(C)C(OC(C)=O)C(C)C(OC(C)=O)C(C)C(OC(C)=O)C1C (centres undefined) | 4 (≈ 4.01 µM) |  |  |  | -24 | -24 | -19 |
